NF-kB neuron act: compounds increasing NF-kB expression in human neuronal cells; NF-kB reporter expression; stronger effect = higher value; fold change at 12.5 µM; 1.6% of 190,000 active; AID 1239; in the data active means fold change above about 3.3
APP 5'UTR act: activates APP 5'UTR luciferase reporter; 1% of 190,000 active; AID 1276; SH-SY5Y APP 5'UTR luciferase reporter, luminescence; zero percent = DMSO vehicle wells; activation, % at 2 µM;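 active means activation above a set limit, based on mean plus 3 SD of controls, cut at about 140% in these data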
PERK inh: blocks human PERK kinase | Q9NZJ5 | CHO PERK-DD fusion, SEAP luminescence translation reporter | inhibition, % at 5.6 µM | 0.17% of 220,000 active | AID 1416;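 active means inhibition above the mean inhibition of all tested compounds plus 3 SD, set separately per screening campaign, cut at about 2.9% in these data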;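 further: PERK kinase domain activated by AP20187 dimerizer at 100 nM; 0% = DMSO with dimerizer and 100% = rapamycin at 8.4 µM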
MDM2 E3 inh: Mdm2 E3 ligase (human) inhibition. cell-based MDM2 ubiquitination luciferase reporter, 2 h; 0 = plate control, 100 = twice control, blank-subtracted. 0.11% of 210,000 active. signal enhancement, % at 5 µM. Q00987;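 active means signal enhancement of 30% or more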;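 further: luminescence tracks abundance of the self-degrading MDM2-luciferase fusion protein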
Target sequence (Q00987 whole entry, looked up, the tested form may be a part): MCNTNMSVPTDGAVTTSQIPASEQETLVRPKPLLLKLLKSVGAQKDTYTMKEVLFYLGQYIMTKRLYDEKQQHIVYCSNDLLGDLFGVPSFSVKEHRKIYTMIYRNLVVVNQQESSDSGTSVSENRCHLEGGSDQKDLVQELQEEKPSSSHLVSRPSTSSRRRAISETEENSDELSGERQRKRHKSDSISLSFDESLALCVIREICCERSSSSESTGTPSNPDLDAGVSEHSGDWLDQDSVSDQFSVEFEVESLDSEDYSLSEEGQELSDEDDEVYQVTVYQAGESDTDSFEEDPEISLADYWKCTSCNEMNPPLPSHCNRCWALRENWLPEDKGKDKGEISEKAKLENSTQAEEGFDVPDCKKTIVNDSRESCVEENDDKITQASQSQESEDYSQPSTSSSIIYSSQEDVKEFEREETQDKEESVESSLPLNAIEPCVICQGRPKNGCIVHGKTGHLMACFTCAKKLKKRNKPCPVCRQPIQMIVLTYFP
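System: stable MDM2–luciferase fusion reporter cells / Input: 2000 cells seeded into each well / Schedule: 4 h settle plus 2 h compound, 37 °C / Compound: single-point 5 µM / Buffer or medium: cells held in DMEM / Benchmarks: control and blank well means / Evaluation: percent signal gain over controls, blank-subtracted / Measured by: luciferase luminescence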
AHR activator: activates the human aryl hydrocarbon receptor | P35869 | AHR-responsive luciferase reporter cells, luminescence | activation, % at 5 µM | 2.5% of 320,000 active; in the data active means activation above about 47%;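 further: 0% = vehicle wells and 100% = reference agonist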
STAT1 activator: STAT1 signaling activation. 2.6% of 200,000 active. NIH 3T3 STAT1-luciferase reporter, IFN-gamma, luminescence; 100% = IFN-gamma alone, no compound. AID 932. activation (% of control), % at 5.5 µM;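 active means activation above the screen-wide mean activation plus 3 SD, cut at about 130% in these data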;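 further: raw ratio to IFN-gamma control signal so 100% means no change and 0% no light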
* marks the source's active call; other numbers are inactive results; nt = no result given. A selection: hits, their analogues and other compounds. The true share with any hit is near 4.5%.

SMILES	NF-kB neuron act	APP 5'UTR act	PERK inh	MDM2 E3 inh	AHR activator	STAT1 activator
Cc1ccc(N=Nc2c(C)[nH]n(C(N)=S)c2=O)cc1C	4.8*	96	0	-22	51*	113
CCC1(C(=O)OC)CCc2c(cc(OC)c3ccccc23)C1=O (stereo unspecified)	nt	nt	1	-3	54*	nt
Cc1nn(Cc2c(F)c(F)c(F)c(F)c2F)c(C)c1NC(=O)c1cccc(COc2ccccc2Cl)c1	2.1	151*	1	-9	0	104
CCOc1ccc(-c2cn(-c3ccc(OC)cc3)c(SC)n2)cc1	3.8*	128	-1	-3	3	144*
N=C1C(c2nc3ccccc3s2)=C(O)CN1Cc1ccccc1	1.3	23	0	-4	10	131*
Clc1ccc(N2CCN(c3cnc4ccccc4n3)CC2)cc1	2.1	-4	-2	-15	-4	122
Cc1ccc(/C=N/n2c(C)nnc2C)o1	1.1	18	1	-1	-5	107
Cc1cccc(C2(c3cccc(C)c3)CC2C(=O)Nc2ccc([N+](=O)[O-])cc2O)c1 (stereo unspecified)	0.38	-15	0	0	77*	101
O=C(C[C@H]1C/C=C\CC[C@H](Cc2ccc(F)cc2)C(=O)O[C@H](c2ccccc2)CNC1=O)N[C@H](CO)Cc1ccccc1	nt	nt	nt	nt	2	nt
Cc1ccc(C(=O)c2oc3nc(C)cc(C)c3c2N)cc1	1.2	-1	-1	-82	95*	100
CNc1nc(-c2ccccn2)nnc1-c1ccccc1	13*	-11	0	-3	4	102
O=C1/C(=C/c2cccnc2)CCC/C1=C\c1cccnc1	0.32	-95	1	36*	-1	85
COc1ccc(CCNC(=O)CSc2nnc(-c3ccccc3)c3ccccc23)cc1OC	0.85	-16	-1	-11	2	85
O=C(NN1C(=O)c2ccc(-c3ccc4c(c3)C(=O)N(NC(=O)c3cccnc3)C4=O)cc2C1=O)c1cccnc1	1	42	0	-42	17	105
COc1ccc(OCc2cc(C(=O)N3CCCC(CO)C3)no2)c2ccccc12 (stereo unspecified)	nt	nt	nt	nt	50*	nt
CN=c1scc(C)n1/N=C/c1ccc(O)cc1O	3.8*	156*	0	-29	1	49
O=C(Nc1ccc(NC(=O)c2ccc(Cl)cc2Cl)cc1)c1ccc2c(c1)OCO2	nt	nt	nt	nt	-1	nt
O=C(O)c1ccc(N2CC3CC(C2)c2cccc(=O)n2C3)c(NC(=S)Nc2ccc(Br)cc2)c1 (stereo unspecified)	3.9*	12	0	-26	1	95
Clc1ccc(-c2cnc3ccccc3n2)cc1	3.3*	135*	1	-21	52*	113
COc1ccccc1NC(=O)CC(=O)c1ccccc1	nt	nt	nt	nt	6	nt
Cc1ccc(-n2nc(C)c3c2OC(N)=C(C#N)C3c2ccncc2)cc1 (stereo unspecified)	1.1	14	0	-10	18	90
O=C(Nc1ccccc1)c1ccc(NCCc2ccccc2)c([N+](=O)[O-])c1	1.4	37	1	-11	50*	98
Cc1cccc(NC(=O)c2cc([N+](=O)[O-])ccc2Cl)c1O	1.2	5	1	1	48*	95
c1ccc(OCc2nc(-c3cccs3)no2)cc1	3.1	48	-1	-18	6	145*
CCC(=O)Nc1ccc(NC(=O)c2ccco2)cc1	1.9	40	1	-15	0	131*
SMILES	NF-kB neuron act	APP 5'UTR act	PERK inh	MDM2 E3 inh	AHR activator	STAT1 activator
CCOC(=O)/C=C/C(=O)N1CCc2ccccc21	1.1	-2	1	-4	11	97
CC(C)(C)c1ccc(C(=O)C=[N+]=[N-])cc1	1	0	2	-11	1	100
C=CS(=O)(=O)c1sc(Cl)c(N2CCOCC2)c1[N+](=O)[O-]	1.1	-31	0	5	nt	129*
O=C(COC(=O)CCCN=C1NS(=O)(=O)c2ccccc21)NNC(=O)c1ccccc1	nt	nt	nt	nt	-1	nt
CC(C)CCSc1nc2ccccc2[nH]1	1.1	100	1	-18	-1	129*
CC(Cc1ccccc1)C(=O)N(C)Cc1cccnc1 (stereo unspecified)	1.1	-4	0	nt	3	101
CC(C)(C)[C@H]1C=C(C(=O)N2CCN(Cc3ccc4c(c3)OCO4)CC2)O[C@@H](OCc2ccc(CO)cc2)C1	0.75	-19	1	nt	0	103
O=C(NCc1ccncc1)Nc1ccc(Cl)cc1Cl	0.87	11	0	3	49*	97
CC1CCCC(C)N1C(=O)CN1C(=O)c2ccccc2S1(=O)=O (stereo unspecified)	nt	nt	nt	nt	-2	nt
Clc1ccsc1-c1ccnc(-n2cccc2)n1	1.1	22	0	-22	57*	105
COc1ccc(-c2cc(=O)c3cc(OC)c(OC)cc3[nH]2)cc1	1.1	6	0	nt	62*	105
Cc1ccc(C2(C)NC(=O)N(CC(=O)NCc3ccccc3Cl)C2=O)cc1 (stereo unspecified)	nt	nt	nt	nt	2	nt
O=[N+]([O-])c1ccc(N/N=C/c2ccc[nH]2)cc1	26*	-65	0	-6	61*	90
Cc1ccccc1CN1C[C@@H]2C[C@@H](c3cnc(N4CCOCC4)s3)N3CCC[C@@]23C1=O	0.68	-4	0	-4	0	111
O=S(=O)(Nc1ccc2c(c1)OCO2)c1cccc(Br)c1	nt	nt	nt	nt	0	nt
O=C(CSc1ncc(-c2ccc(F)cc2)n1Cc1ccco1)Nc1ccc2c(c1)OCO2	1.6	62	-1	-11	20	138*
O=S(=O)(NCCC1=CCCCC1)c1ccc(Br)cc1	nt	nt	nt	nt	1	nt
CCOc1ccc(NC(=O)NNC(=O)c2ccc(CC)s2)cc1	1	8	0	5	2	105
COc1ccc(CSc2nc3ccccc3[nH]2)cc1	5.7*	150*	-1	-46	-2	108
Cc1cc(C)c(C)c(S(=O)(=O)N(C)C2CCN(C)CC2)c1C	nt	nt	nt	nt	2	nt
O=C(COC(=O)CCC(=O)c1cccs1)NCCc1ccccc1	nt	nt	nt	nt	0	nt
COCCNC(=S)N/N=C(\C)c1ccc2cc(OC)ccc2c1	1.6	-10	0	-8	27	101
O=C(CN(Cc1ccco1)Cc1cccs1)N1CCN(S(=O)(=O)c2cccc(F)c2)CC1	nt	nt	nt	nt	-1	nt
CC(C)CC(=O)N1CCN(c2ccc([N+](=O)[O-])c(NCc3ccccc3)c2)CC1	nt	-1	0	nt	48*	101
O=C(CCNC(=O)N1CCn2c1nc1ccccc12)NCc1ccccc1Cl	nt	nt	nt	nt	-2	nt
O=C(NNc1nc2ccccc2s1)c1ccc(F)cc1	1.3	21	0	-5	54*	115
CCOC(=O)C1CCN(C(=O)CNC(=O)c2nn(-c3ccc(OC)cc3)c(=O)c3ccccc23)CC1	nt	nt	nt	nt	0	nt
C=CCn1c(=N)n(CC(=O)OCC)c2ccccc21	1	-3	1	-13	0	103
C=CCn1c(O)c(C2=c3ccccc3=NC2=O)c2ccccc21	nt	nt	nt	nt	31	nt

Screening data deposited in PubChem BioAssay by several laboratories.
